Experiments:
[1] = target: T1, Delta-type opioid receptor (Mus musculus, UniProt P32300); assay: Opioid receptor delta 1 agonism in mouse vas deferens; type: functional, tissue-based
In short: (§1)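 Isolated tissue bioassay: mouse vas deferens for δ, guinea pig ileum for μ. Field stimulation with bipolar rectangular pulses of supramaximal voltage. Inhibition of the electrically evoked twitch measured, and IC50 taken from concentration–response curves. [D-Ala2]deltorphin I (MVD) and dermorphin (GPI) were internal standards. Five to six separate assays.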

[2] = target: Mu-type opioid receptor (Cavia porcellus, UniProt P97266); assay: Opioid receptor mu 1 agonism in guinea pig ileum; type: functional, tissue-based; in short: as §1
Mu-type opioid receptor (Cavia porcellus, UniProt P97266), sequence (P97266 whole entry): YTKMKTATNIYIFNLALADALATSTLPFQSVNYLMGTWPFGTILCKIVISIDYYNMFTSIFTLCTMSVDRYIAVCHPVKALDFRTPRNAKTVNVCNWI

[3] = target: Mu-type opioid receptor (Rattus norvegicus, UniProt P33535); assay: Binding affinity for Opioid receptor mu 1 using [3H]DAGO in rat brain P2 synaptosomal preparation; type: tissue-based
Mu-type opioid receptor (Rattus norvegicus, UniProt P33535), sequence (P33535 whole entry): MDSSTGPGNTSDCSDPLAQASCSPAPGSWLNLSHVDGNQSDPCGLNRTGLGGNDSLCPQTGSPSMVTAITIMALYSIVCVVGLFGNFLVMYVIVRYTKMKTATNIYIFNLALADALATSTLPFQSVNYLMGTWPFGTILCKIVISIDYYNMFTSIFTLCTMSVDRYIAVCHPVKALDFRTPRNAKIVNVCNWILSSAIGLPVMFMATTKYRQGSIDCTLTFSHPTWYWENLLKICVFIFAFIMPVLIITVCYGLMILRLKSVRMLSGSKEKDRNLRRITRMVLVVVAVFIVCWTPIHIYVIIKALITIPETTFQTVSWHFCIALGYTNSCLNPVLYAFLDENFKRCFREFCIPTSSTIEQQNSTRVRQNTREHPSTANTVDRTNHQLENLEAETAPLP
In short: (§2)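 Competition binding at equilibrium, 2 h at room temperature, on rat brain P2 synaptosomes. Nonspecific binding with 2 μM unlabeled peptide. GF/C filtration and scintillation counting. Duplicates, five to eight doses, 3–5 repeats. Ki by Cheng–Prusoff.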

[4] = target: Delta-type opioid receptor (Rattus norvegicus, UniProt P33533); assay: Binding affinity for Opioid receptor delta 1 using [3H]DPDPE in rat brain P2 synaptosomal preparation; type: tissue-based; in short: as §2
Delta-type opioid receptor (Rattus norvegicus, UniProt P33533), sequence (P33533 whole entry): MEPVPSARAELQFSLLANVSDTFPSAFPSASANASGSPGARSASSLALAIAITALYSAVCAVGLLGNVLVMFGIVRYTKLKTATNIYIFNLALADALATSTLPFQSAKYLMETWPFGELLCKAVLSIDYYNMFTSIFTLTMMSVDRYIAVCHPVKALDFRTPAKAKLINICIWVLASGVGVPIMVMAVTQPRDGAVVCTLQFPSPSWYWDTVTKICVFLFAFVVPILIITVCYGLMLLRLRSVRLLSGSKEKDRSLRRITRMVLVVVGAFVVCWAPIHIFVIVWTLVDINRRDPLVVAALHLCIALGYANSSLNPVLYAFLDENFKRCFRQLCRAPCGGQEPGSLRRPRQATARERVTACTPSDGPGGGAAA

[5] = target: T1, Delta-type opioid receptor; assay: Concentration required to double the agonist concentration to achieve the original response for Opioid receptor delta 1; type: functional; settings: read-out: pA2 (converted)
In short: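 Antagonism reported as pA2, the negative log of the molar antagonist concentration that doubles the agonist concentration needed for the original response. Measured in the δ bioassay, the electrically stimulated mouse vas deferens twitch preparation. n = 5–6.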

[6] = target: Opioid receptors; mu & delta (Rattus norvegicus) (UniProt P33533+P33535); assay: Receptor selectivity for the delta to mu opioid receptor; type: protein assay
Opioid receptors; mu & delta (Rattus norvegicus), sequence (P33533 whole entry, looked up): as the sequence (P33533 whole entry) above
Opioid receptors; mu & delta (Rattus norvegicus), sequence (P33535 whole entry, looked up): as the sequence (P33535 whole entry) above
In short: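 δ/μ ratio of Ki values from rat brain P2 synaptosome competition binding ([3H]DPDPE for δ, [3H]DAGO for μ; 2 h, room temperature). Ki calculated by Cheng–Prusoff.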

T1 sequence (P32300 whole entry): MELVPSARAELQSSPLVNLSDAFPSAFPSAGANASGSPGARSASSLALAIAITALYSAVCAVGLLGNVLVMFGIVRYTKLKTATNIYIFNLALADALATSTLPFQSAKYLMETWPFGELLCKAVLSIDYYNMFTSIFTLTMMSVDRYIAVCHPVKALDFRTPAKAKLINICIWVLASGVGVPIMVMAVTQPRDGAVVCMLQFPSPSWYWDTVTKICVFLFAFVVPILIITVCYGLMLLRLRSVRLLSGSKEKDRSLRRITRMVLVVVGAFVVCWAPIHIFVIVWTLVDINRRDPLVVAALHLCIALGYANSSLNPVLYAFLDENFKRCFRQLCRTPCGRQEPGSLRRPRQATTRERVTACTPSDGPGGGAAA

Structure (SMILES) | IC50 [1] [nM] | IC50 [2] [nM] | Ki [3] [nM] | Ki [4] [nM] | Kb [5] [nM] | Ratio [6]
Cc1cc(O)cc(C)c1C[C@@H](N)C(=O)NCCCCCCNC(=O)[C@@H](N)Cc1c(C)cc(O)cc1C | > 10000 | 3.08 | 0.053 | 46.1 | 794 | 870
N[C@H](Cc1ccccc1)C(=O)NCCCCNC(=O)[C@@H](N)Cc1ccccc1 |  |  | 1530 | 46200 |  | 30
Cc1cc(O)cc(C)c1C[C@@H](N)C(=O)NCCCCCCCCNC(=O)[C@@H](N)Cc1c(C)cc(O)cc1C | > 10000 | 53.7 | 0.19 | 14.8 | 398 | 78
Cc1cc(O)cc(C)c1C[C@H](N)C(=O)NCCCCNC(=O)[C@H](N)Cc1ccc(O)cc1 | > 10000 | 255 | 0.38 | 133 | 5010 | 349
Cc1cc(O)cc(C)c1C[C@H](N)C(=O)NCCCCNC(=O)[C@H](N)Cc1ccccc1 | > 10000 | 181 | 0.52 | 62 | 3160 | 119
Cc1cc(O)cc(C)c1C[C@@H](N)C(=O)NCCCCNC(=O)[C@@H](N)Cc1c(C)cc(O)cc1C | > 10000 | 5.33 | 0.041 | 53.4 | 1580 | 1300
N[C@H](Cc1ccc(O)cc1)C(=O)NCCCCCCNC(=O)[C@@H](N)Cc1ccc(O)cc1 |  |  | 410 | 21900 |  | 53
N[C@H](Cc1ccc(O)cc1)C(=O)NCCNC(=O)[C@@H](N)Cc1ccc(O)cc1 |  |  | 648 | 8290 |  | 13
Cc1cc(O)cc(C)c1C[C@@H](N)C(=O)NCCNC(=O)[C@@H](N)Cc1c(C)cc(O)cc1C | > 10000 | 2840 | 1.43 | 116 | 3160 | 81
N[C@H](Cc1ccc(O)cc1)C(=O)NCCCCNC(=O)[C@@H](N)Cc1ccc(O)cc1 |  |  | 309 | 6500 |  | 21
N[C@H](Cc1ccc(O)cc1)C(=O)NCCCCCCCCNC(=O)[C@@H](N)Cc1ccc(O)cc1 |  |  | 399 | 6150 |  | 
